Tests used:
[1] = target: T1, Delta-type opioid receptor (Homo sapiens, UniProt P41143); assay: Displacement of [3H]DPDPE from human delta opioid receptor expressed in mouse HN9.10 cells; type: cell-based
[2] = target: Substance-P receptor (Homo sapiens, UniProt P25103); assay: Displacement of [3H]substance P from human NK1 receptor expressed in CHO cells; type: cell-based
[3] = target: Substance-P receptor (Rattus norvegicus, UniProt P14600); assay: Displacement of [3H]substance P from rat NK1 receptor expressed in CHO cells; type: cell-based
[4] = target: Delta-type opioid receptor (Mus musculus, UniProt P32300); assay: Agonist activity at delta opioid receptor in mouse vas deferens assessed as inhibition of electrically-stimulated muscle contraction; type: functional, tissue-based
[5] = target: Mu-type opioid receptor (Cavia porcellus, UniProt P97266); assay: Agonist activity at mu opioid receptor in guinea pig ileum assessed as inhibition of electrically-stimulated muscle contraction; type: functional, tissue-based
[6] = target: Substance-P receptor (Cavia porcellus) (UniProt P30547); assay: Antagonist activity at NK1 receptor in guinea pig ileum assessed as inhibition of substance P-induced muscle contraction; type: functional, tissue-based
[7] = target: T1, Delta-type opioid receptor; assay: Agonist activity at human opioid delta receptor expressed in mouse HN9.10 cells assessed as [35S]GTPgammaS binding; type: functional, cell-based
Outline: (§1)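 [35S]GTPγS binding on membranes of HN9.10 cells stably expressing human DOR or rat MOR, about 1 pmol receptor/mg membrane protein. logEC50 from non-linear regression of at least two independent experiments in duplicate; EC50 is the antilog. Emax given as percent stimulation.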

[8] = target: T1, Delta-type opioid receptor; assay: Agonist activity at human opioid delta receptor expressed in mouse HN9.10 cells assessed as [35S]GTPgammaS binding relative to control; type: functional, cell-based; outline: as §1
[9] = target: Mu-type opioid receptor (Rattus norvegicus) (UniProt P33535); assay: Agonist activity at rat mu opioid receptor expressed in mouse HN9.10 cells assessed as [35S]GTPgammaS binding relative to control; type: functional, cell-based; outline: as §1
[10] = target: T2, Mu-type opioid receptor (Rattus norvegicus, UniProt P33535); assay: Displacement of [3H]DAMGO from rat mu opioid receptor expressed in mouse HN9.10 cells; type: cell-based
[11] = target: T2, Mu-type opioid receptor; assay: Agonist activity at rat mu opioid receptor expressed in mouse HN9.10 cells assessed as [35S]GTPgammaS binding; type: functional, cell-based
[12] = tested on: Plasma; assay: Metabolic stability in rat plasma after up to 6 hrs; type: ADME, cell-free
Outline: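 DMSO stock diluted 1000-fold into rat plasma, giving 50 μg/mL final, and incubated at 37 °C. Aliquots taken at 1, 2, 4 and 6 h, proteins precipitated with acetonitrile, and remaining parent measured by HPLC. Three independent experiments, mean ± SD; half-life calculated.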

[13] = tested on: Rattus norvegicus; assay: Antinociceptive activity in Sprague-Dawley rat assessed as time required to maximum activity on reduction in infrared heat-induced paw withdrawal latency at 10 ug administered intrathecally; type: functional
Outline: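 Male Sprague-Dawley rats (200-225 g) fitted with a lumbar intrathecal catheter under ketamine/xylazine and given 5-7 days recovery. Dose of 10 μg in 5 μL i.t., followed by air bubble and saline flush. Radiant heat applied to left hind paw after 20 min acclimation, with 33.0 s cutoff. Baseline taken 30 min before dosing; […], mean ± SEM.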

Substance-P receptor (Rattus norvegicus, UniProt P14600), sequence (P14600 whole entry): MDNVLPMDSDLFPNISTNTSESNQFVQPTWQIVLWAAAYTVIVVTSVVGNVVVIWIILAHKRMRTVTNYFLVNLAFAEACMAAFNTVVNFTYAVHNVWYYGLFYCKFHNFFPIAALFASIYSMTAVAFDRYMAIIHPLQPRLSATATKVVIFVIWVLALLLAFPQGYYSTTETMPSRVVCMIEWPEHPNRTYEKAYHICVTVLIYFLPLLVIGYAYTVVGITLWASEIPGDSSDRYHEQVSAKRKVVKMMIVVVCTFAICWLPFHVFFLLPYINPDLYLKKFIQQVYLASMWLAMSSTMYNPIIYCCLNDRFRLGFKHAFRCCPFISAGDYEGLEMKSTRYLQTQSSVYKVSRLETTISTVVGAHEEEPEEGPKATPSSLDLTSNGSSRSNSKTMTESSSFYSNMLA
T1 sequence (P41143 whole entry): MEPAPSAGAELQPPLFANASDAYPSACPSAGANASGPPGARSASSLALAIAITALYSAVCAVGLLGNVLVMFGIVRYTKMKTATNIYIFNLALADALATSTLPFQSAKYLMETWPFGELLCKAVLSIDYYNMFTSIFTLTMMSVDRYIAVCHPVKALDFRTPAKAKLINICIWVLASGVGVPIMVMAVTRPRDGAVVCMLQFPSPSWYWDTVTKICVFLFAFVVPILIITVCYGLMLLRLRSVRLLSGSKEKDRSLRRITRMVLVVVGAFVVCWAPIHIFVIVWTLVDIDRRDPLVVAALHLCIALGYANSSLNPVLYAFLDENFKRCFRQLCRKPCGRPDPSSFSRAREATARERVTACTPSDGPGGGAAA
T2 sequence (P33535 whole entry): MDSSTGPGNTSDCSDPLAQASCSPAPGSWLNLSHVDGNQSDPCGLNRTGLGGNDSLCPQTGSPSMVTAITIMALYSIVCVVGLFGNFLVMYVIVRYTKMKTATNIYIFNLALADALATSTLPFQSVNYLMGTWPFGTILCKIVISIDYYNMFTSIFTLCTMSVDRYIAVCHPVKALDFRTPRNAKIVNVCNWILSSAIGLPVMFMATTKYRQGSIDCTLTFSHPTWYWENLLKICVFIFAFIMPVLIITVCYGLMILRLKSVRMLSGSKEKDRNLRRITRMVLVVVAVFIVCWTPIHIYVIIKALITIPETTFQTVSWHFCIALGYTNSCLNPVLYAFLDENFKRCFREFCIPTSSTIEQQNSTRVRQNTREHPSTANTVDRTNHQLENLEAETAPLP
Mu-type opioid receptor (Cavia porcellus, UniProt P97266), sequence (P97266 whole entry): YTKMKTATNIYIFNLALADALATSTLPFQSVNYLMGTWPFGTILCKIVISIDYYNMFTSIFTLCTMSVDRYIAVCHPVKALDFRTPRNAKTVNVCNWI
Substance-P receptor (Cavia porcellus), sequence (P30547 whole entry): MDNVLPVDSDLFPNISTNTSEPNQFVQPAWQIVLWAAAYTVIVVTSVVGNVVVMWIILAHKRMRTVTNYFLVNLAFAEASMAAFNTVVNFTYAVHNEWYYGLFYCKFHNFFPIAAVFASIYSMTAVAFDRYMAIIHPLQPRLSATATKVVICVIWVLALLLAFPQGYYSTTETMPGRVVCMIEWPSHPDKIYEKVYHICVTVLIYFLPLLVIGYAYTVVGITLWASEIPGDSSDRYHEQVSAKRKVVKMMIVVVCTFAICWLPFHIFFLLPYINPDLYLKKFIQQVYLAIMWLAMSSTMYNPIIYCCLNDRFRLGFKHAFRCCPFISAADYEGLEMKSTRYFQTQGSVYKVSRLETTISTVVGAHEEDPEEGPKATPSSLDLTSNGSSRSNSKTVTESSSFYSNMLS
Substance-P receptor (Homo sapiens, UniProt P25103), sequence (P25103 whole entry): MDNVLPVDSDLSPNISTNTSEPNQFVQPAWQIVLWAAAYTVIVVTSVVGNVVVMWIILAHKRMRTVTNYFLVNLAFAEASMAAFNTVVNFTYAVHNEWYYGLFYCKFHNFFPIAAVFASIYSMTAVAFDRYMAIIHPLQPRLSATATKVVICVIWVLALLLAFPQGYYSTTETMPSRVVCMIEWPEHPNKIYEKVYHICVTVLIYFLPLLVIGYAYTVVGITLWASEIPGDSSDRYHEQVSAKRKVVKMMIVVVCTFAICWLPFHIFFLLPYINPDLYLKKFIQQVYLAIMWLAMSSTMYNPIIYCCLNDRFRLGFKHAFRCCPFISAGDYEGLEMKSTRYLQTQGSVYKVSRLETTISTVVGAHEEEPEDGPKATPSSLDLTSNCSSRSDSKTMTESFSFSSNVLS
Delta-type opioid receptor (Mus musculus, UniProt P32300), sequence (P32300 whole entry): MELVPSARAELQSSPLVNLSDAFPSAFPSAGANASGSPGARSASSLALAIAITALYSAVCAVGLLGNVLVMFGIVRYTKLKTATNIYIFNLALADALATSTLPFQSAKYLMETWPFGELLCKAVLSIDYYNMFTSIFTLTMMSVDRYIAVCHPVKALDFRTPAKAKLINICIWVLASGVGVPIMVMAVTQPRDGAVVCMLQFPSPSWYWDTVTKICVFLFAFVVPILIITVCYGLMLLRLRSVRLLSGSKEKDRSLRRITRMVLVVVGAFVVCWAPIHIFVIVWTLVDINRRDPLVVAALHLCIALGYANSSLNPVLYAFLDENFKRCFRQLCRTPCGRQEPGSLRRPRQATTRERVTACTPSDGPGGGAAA
Mu-type opioid receptor (Rattus norvegicus), sequence (P33535 whole entry): as the sequence (P33535 whole entry) above

With CCCC[C@H](NC(=O)[C@H](Cc1ccccc1)NC(=O)CNC(=O)[C@@H](C)NC(=O)[C@@H](N)Cc1c(C)cc(O)cc1C)C(=O)N1CCC[C@H]1C(=O)N[C@@H](CC(C)C)C(=O)N[C@@H](Cc1c[nH]c2ccccc12)C(=O)NCc1cccc(C(F)(F)F)c1 the IC50 [1] was 8.51 nM, the IC50 [2] was 2.19 nM and the Ki [2] was 1 nM. For the same compound, the IC50 [3] was 389 nM, the Ki [3] was 140 nM and the IC50 [4] was 8.7 nM. It also gave an IC50 [5] of 22 nM, a Ke [6] of 14 nM and an EC50 ([7]; read-out: EC50) of 0.2 nM. The EC50 ([7]; read-out: pEC50 (converted)) was 0.437 nM, the Emax [8] was 50% and the Emax [9] was 17%.

Compound CCCC[C@H](NC(=O)[C@H](Cc1ccccc1)NC(=O)CNC(=O)[C@@H](C)NC(=O)[C@@H](N)Cc1c(C)cc(O)cc1C)C(=O)N1CCC[C@H]1C(=O)N[C@@H](CC(C)C)C(=O)N[C@@H](Cc1c[nH]c2ccccc12)C(=O)NCc1ccc(OC)c(OC)c1 has an IC50 [1] of 0.316 nM, a Ki [1] of 0.15 nM and an IC50 [10] of 0.631 nM. For the same compound, the IC50 [2] was 2 nM, the Ki [2] was 0.95 nM and the IC50 [3] was 891 nM. For the same compound, the Ki [3] was 320 nM, the IC50 [4] was 8.8 nM and the IC50 [5] was 23 nM. It also gave a Ke [6] of 24 nM, an EC50 ([7]; read-out: EC50) of 0.6 nM and an Emax [8] of 42%. It also gave an EC50 ([11]; read-out: EC50) of 0.72 nM, an EC50 ([11]; read-out: pEC50 (converted)) of 0.955 nM and an Emax [9] of 48%.

In the case of CSCC[C@H](NC(=O)[C@H](Cc1ccccc1)NC(=O)CNC(=O)[C@@H](C)NC(=O)[C@@H](N)Cc1c(C)cc(O)cc1C)C(=O)N1CCC[C@H]1C(=O)N[C@@H](CC(C)C)C(=O)N[C@@H](Cc1c[nH]c2ccccc12)C(=O)NCc1cc(C(F)(F)F)cc(C(F)(F)F)c1, the IC50 [1] is reported as 0.38 nM, the IC50 [10] is reported as 4.27 nM and the IC50 [2] is reported as 0.0182 nM. The IC50 [3] was 5.13 nM, the Ke [6] was 7.5 nM and the Stability [12] was “Stable”.

CN1CC[C@]23c4c5ccc(O)c4O[C@H]2[C@@H](O)C=C[C@H]3[C@H]1C5 [MORPHINE] showed a Time [13] of 20 min.

Work on CSCC[C@H](NC(=O)[C@H](Cc1ccccc1)NC(=O)CNC(=O)[C@@H](C)NC(=O)[C@@H](N)Cc1ccc(O)cc1)C(=O)N1CCC[C@H]1C(=O)N[C@@H](CC(C)C)C(=O)N[C@@H](Cc1c[nH]c2ccccc12)C(=O)NCc1cc(C(F)(F)F)cc(C(F)(F)F)c1 yielded a Time [13] of 15 min.

Compound CCCC[C@H](NC(=O)[C@H](Cc1ccccc1)NC(=O)CNC(=O)[C@@H](C)NC(=O)[C@@H](N)Cc1c(C)cc(O)cc1C)C(=O)N1CCC[C@H]1C(=O)N[C@@H](CC(C)C)C(=O)N[C@@H](Cc1c[nH]c2ccccc12)C(=O)N(C)Cc1cc(C(F)(F)F)cc(C(F)(F)F)c1 has an IC50 [1] of 0.977 nM, an IC50 [10] of 3.31 nM and an IC50 [2] of 0.468 nM. It also gave an IC50 [3] of 30.9 nM, an IC50 [4] of 14 nM and an IC50 [5] of 110 nM. For the same compound, the Ke [6] was 6.1 nM, the EC50 ([7]; read-out: EC50) was 2.3 nM and the EC50 ([7]; read-out: pEC50 (converted)) was 7.08 nM. For the same compound, the Emax [8] was 49% and the EC50 ([11]; read-out: EC50) was 8 nM.

CCCC[C@H](NC(=O)[C@H](Cc1ccccc1)NC(=O)CNC(=O)[C@@H](C)NC(=O)[C@@H](N)Cc1c(C)cc(O)cc1C)C(=O)N1CCC[C@H]1C(=O)N[C@@H](CC(C)C)C(=O)N[C@@H](Cc1c[nH]c2ccccc12)C(=O)NCc1cc(C(F)(F)F)cc(C(F)(F)F)c1 gave an IC50 [1] of 24 nM, an IC50 [2] of 0.166 nM and a Ke [6] of 13 nM. For the same compound, the EC50 ([7]; read-out: pEC50 (converted)) was 0.126 nM.

Reference: ChEMBL document CHEMBL1765015, “Discovery of a potent and efficacious peptide derivative for δ/μ opioid agonist/neurokinin 1 antagonist activity with a 2',6'-dimethyl-L-tyrosine: in vitro, in vivo, and NMR-based structural studies” (J Med Chem, 2011)
